The values that follow come from ChEMBL document CHEMBL1122284, “Aromatic retinoic acid analogues. 2. Synthesis and pharmacological activity” (1983).

The structures appear in SMILES notation.

Test [1] addresses T1, Ornithine decarboxylase (Mus musculus) (UniProt P00860).
T1 sequence (whole entry): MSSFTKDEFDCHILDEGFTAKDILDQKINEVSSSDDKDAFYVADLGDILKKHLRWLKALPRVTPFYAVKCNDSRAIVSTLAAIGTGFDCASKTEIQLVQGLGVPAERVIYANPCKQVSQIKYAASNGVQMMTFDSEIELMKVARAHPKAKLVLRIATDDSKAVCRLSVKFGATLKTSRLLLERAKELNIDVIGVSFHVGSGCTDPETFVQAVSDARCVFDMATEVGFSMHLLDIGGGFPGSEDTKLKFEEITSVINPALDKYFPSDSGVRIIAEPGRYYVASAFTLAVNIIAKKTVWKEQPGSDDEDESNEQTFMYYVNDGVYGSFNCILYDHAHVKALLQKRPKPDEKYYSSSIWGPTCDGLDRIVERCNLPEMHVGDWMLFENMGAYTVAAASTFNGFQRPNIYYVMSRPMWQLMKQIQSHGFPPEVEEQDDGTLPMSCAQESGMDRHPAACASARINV
Briefly: Percent inhibition of the induction of ornithine decarboxylase at 170 nmol in mouse dorsal epidermis (ODC assay). In kind it is functional.

Test [2] has as its system Cricetinae gen. sp. Briefly: Relative potency with respect to retinoic acid in hamster tracheal organ culture assay (TOC). In kind it is functional, Cricetulus griseus, Trachea.
Test [3] addresses T1, Ornithine decarboxylase (Mus musculus). Briefly: Percent inhibition of the induction of ornithine decarboxylase at 1.7 nmol in mouse dorsal epidermis (ODC assay). In kind it is functional.
Test [4] has the same target. Description: Percent inhibition of the induction of ornithine decarboxylase at 17 nmol dose in mouse dorsal epidermis (ODC assay). The test is classed as functional.
Test [5] deals with Cricetinae gen. sp. Description: Total cultures(6) versus active (3) at 10e-10 M conc. in hamster tracheal organ culture assay (TOC). In kind it is functional, Trachea. The procedure, abridged: (§1)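 Tracheas from Syrian golden hamsters kept on a vitamin A deficient diet from birth to 30–32 days old. Cultured serum-free (CMRL 1066 with insulin, hydrocortisone, glutamine, antibiotics), one explant per dish, 50% O2/45% N2/5% CO2, 36 °C, rocked. 3 days without retinoid, then 7 days with retinoid, medium renewed three times. Histology on day 10. Active means keratin/keratohyaline granules absent. Usually duplicate, 6–7 tracheas per concentration.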

The test system of test [6] is Cricetinae gen. sp. Description: Total cultures(6) versus active (1) at 10e-11 M conc. in hamster tracheal organ culture assay (TOC). The test is classed as functional, Trachea. In short, it runs like this: as §1
Test [7] concerns Cricetinae gen. sp. Description: ED50 of retinoid required to effect reversal of keratinization. In kind it is functional. The procedure, abridged:
as §1

For test [8], the system named is Cricetinae gen. sp. Briefly: Total cultures(6) versus active (5) at 10e-9 M conc. in hamster tracheal organ culture assay (TOC). In kind it is functional, Trachea. In short, it runs like this:
as §1

The target of test [9] is T1, Ornithine decarboxylase (Mus musculus). Description: Percent inhibition of the induction of ornithine decarboxylase in mouse dorsal epidermis (ODC assay). The test is classed as functional.
The test system of test [10] is Cricetinae gen. sp. Briefly: Total cultures (14) versus active (4) at 10e-10 M conc. in hamster tracheal organ culture assay (TOC). The test is classed as functional, Trachea. In short, it runs like this:
as §1

Test [11] has as its system Cricetinae gen. sp. Briefly: Total cultures(7) versus active (7) at 10e-8 M conc. in hamster tracheal organ culture assay (TOC). The test is classed as functional, Trachea. The procedure, abridged:
as §1

Test [12] has as its system Cricetinae gen. sp. Briefly: Total cultures (14) versus active (8) at 10e-9 M conc. in hamster tracheal organ culture assay (TOC). In kind it is functional, Trachea. The procedure, abridged:
as §1

Test [13] deals with Cricetinae gen. sp. Briefly: Total cultures(6) versus active(6) at 10e-8 M conc. in hamster tracheal organ culture assay (TOC). In kind it is functional, Trachea. The procedure, abridged: as §1
In test [14] the test system is Cricetinae gen. sp. Briefly: Total cultures(9) versus active(14) at 10e-10 M conc. in hamster tracheal organ culture assay (TOC). The test is classed as functional, Trachea. The procedure, abridged: as §1
Test [15] concerns Cricetinae gen. sp. Briefly: Total cultures(11) versus active(13) at 10e-9 M conc. in hamster tracheal organ culture assay (TOC). In kind it is functional, Trachea. The procedure, abridged: as §1
In test [16] the test system is Cricetinae gen. sp. Description: Total cultures (1)versus active(6) at 10e-11 M conc. in hamster tracheal organ culture assay (TOC). The test is classed as functional, Trachea. The procedure, abridged: as §1
Test [17] deals with Cricetinae gen. sp. Description: Total cultures(11) versus active (5) at 10e-8 M conc. in hamster tracheal organ culture assay (TOC). In kind it is functional, Trachea. The procedure, abridged:
as §1

Test [18] concerns Cricetinae gen. sp. Description: Total cultures(13) versus active (5) at 10e-9 M conc. in hamster tracheal organ culture assay (TOC). The test is classed as functional, Trachea. In short, it runs like this: as §1
Test [19] deals with Cricetinae gen. sp. Briefly: Total cultures (13) versus active (4) at 10e-10 M conc. in hamster tracheal organ culture assay (TOC). In kind it is functional, Trachea. In short, it runs like this:
as §1

The test system of test [20] is Cricetinae gen. sp. Description: Total cultures(3) versus active(11) at 10e-10 M conc. in hamster tracheal organ culture assay (TOC). The test is classed as functional, Trachea. The procedure, abridged: as §1
The test system of test [21] is Cricetinae gen. sp. Briefly: Total cultures(0) versus active(6) at 10e-11 M conc. in hamster tracheal organ culture assay (TOC). In kind it is functional, Trachea. In short, it runs like this: as §1
Test [22] concerns Cricetinae gen. sp. Description: Total cultures(12) versus active(12) at 10e-9 M conc. in hamster tracheal organ culture assay (TOC). The test is classed as functional, Trachea. In short, it runs like this:
as §1

Test [23] has as its system Cricetinae gen. sp. Description: Total cultures(5) versus active(13) at 10e-10 M conc. in hamster tracheal organ culture assay (TOC). The test is classed as functional, Trachea. The procedure, abridged:
as §1

Test [24] deals with Cricetinae gen. sp. Description: Total cultures(13) versus active(13) at 10e-8 M conc. in hamster tracheal organ culture assay (TOC). The test is classed as functional, Trachea. In short, it runs like this:
as §1

The subject of test [25] is Cricetinae gen. sp. Briefly: Total cultures(12) versus active(13) at 10e-9 M conc. in hamster tracheal organ culture assay (TOC). The test is classed as functional, Trachea. In short, it runs like this: as §1

As for `CC1=C(/C=C/C(C)=C/c2ccc(C(=O)O)cc2)C(C)(C)CCC1`, the inhibition of control in test [1] is 87%; in test [3], 62%; in [4], 69%. In the test on Cricetinae gen. sp. [2], this compound displayed a Relative activity of 2.

Regarding `COc1cc(C(=O)O)ccc1/C=C(C)/C=C/C1=C(C)CCCC1(C)C`, the Active/total cultures in the test on Cricetinae gen. sp. [5] is 50%; with Cricetinae gen. sp. [6] it was 17%; in the test on Cricetinae gen. sp. [8], 83%. The Relative activity in the test on Cricetinae gen. sp. [2] is given as 3. The ED50 with Cricetinae gen. sp. [7] turned out to be 10 pM. Further, the inhibition of control was 9% in [3] and 37% in test [4].

In the test on Cricetinae gen. sp. [2], `CC1=C(/C=C/C(C)=C\c2ccc(C(=O)O)cc2)C(C)(C)CCC1` came in with a Relative activity of less than 0.1. In addition, the inhibition of control in test [9] stood at 64%; in test [3] it was 33%; in [4] it was 43%. Moreover, the ED50 in the test on Cricetinae gen. sp. [7] is 10 pM.

`CCOC(=O)c1ccc(/C=C(C)/C=C/C2=C(C)CCCC2(C)C)cn1`: the Active/total cultures in the test with Cricetinae gen. sp. [10] is on record as 29%; in the test with Cricetinae gen. sp. [11] it was 100%; with Cricetinae gen. sp. [12], 57%. For the same compound, the Relative activity in the test on Cricetinae gen. sp. [2] is 0.4. Besides, the ED50 in the test on Cricetinae gen. sp. [7] was 8 pM. Besides, the figures for the inhibition of control in [3] and in test [4] were 29% and 60%, respectively.

Take `CCOC(=O)c1ccc(/C=C(C)/C=C/C2=C(C)CCCC2(C)C)c(F)c1`: the Active/total cultures came out at 100% with Cricetinae gen. sp. [13], 64% with Cricetinae gen. sp. [14], 85% with Cricetinae gen. sp. [15] and 17% with Cricetinae gen. sp. [16]. Besides, in the test with Cricetinae gen. sp. [2], the Relative activity is on record as 5. In addition, the ED50 in the test with Cricetinae gen. sp. [7] was found to be 6 pM. Moreover, the inhibition of control came to 8% in [3] and 46% in test [4].

With `CC1=C(/C=C/C(C)=C/c2ccc(C(=O)O)o2)C(C)(C)CCC1`, the Active/total cultures is listed as 45% in the test on Cricetinae gen. sp. [17], 38% in the test on Cricetinae gen. sp. [18] and 31% in the test on Cricetinae gen. sp. [19]. Further, the Relative activity with Cricetinae gen. sp. [2] is listed as <<0.1. Besides, the ED50 with Cricetinae gen. sp. [7] was 20 pM. Also, the inhibition of control stood at 7% in [3] and 5% in [4].

For `CC1=C(/C=C/C(C)=C/c2ccc(C(=O)O)cc2F)C(C)(C)CCC1`, the Active/total cultures in the test with Cricetinae gen. sp. [13] came to 100%; in the test with Cricetinae gen. sp. [20] it was 27%; with Cricetinae gen. sp. [21], 0%; in the test on Cricetinae gen. sp. [22] it was 100%. Further, in the test on Cricetinae gen. sp. [2], the Relative activity is 5. The ED50 in the test with Cricetinae gen. sp. [7] was 6 pM. Moreover, the values for the inhibition of control in test [3] and in test [4] were 37% and 78%, respectively.

Regarding `CC1=C(/C=C/C(C)=C(\F)c2ccc(C(=O)O)cc2)C(C)(C)CCC1`, the Relative activity with Cricetinae gen. sp. [2] is listed as 3. For the same compound, the results for the Active/total cultures with Cricetinae gen. sp. [23], in the test with Cricetinae gen. sp. [24] and with Cricetinae gen. sp. [25] were 38%, 100% and 92%, respectively. Moreover, the ED50 in the test on Cricetinae gen. sp. [7] came out at 20 pM. Also, the inhibition of control in test [3] came out at 70%; in [4], 80%.
